From ChEMBL document CHEMBL5329184, “Design, synthesis, electrochemistry and anti-trypanosomatid hit/lead identification of nitrofuranylazines” (RSC Med Chem, 2023) come the findings set out here.

For orientation: pIC50 means −log10 of the IC50, conventionally taken in molar units.

pIC50: −log10 of the molar value.

One series deals with THP-1. Kind of series: cells. In kind it is functional, cell-based. The settings on record: Homo sapiens, THP-1, 72 h.
Series [1] concerns Leishmania major. The series can be described thus: Antileishmanial activity against Leishmania major IR-173 promastigotes assessed as inhibition of parasite growth incubated for 48 hrs by resazurin staining based analysis. It counts as functional, organism-based. The settings on record: IR-173, 48 h. The gist of the method: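 Logarithmic-phase promastigotes (1.25 × 10^6 cells per mL) grown in supplemented M199 with 10% FBS, pH 7.3–7.4, 26 °C. […] 48 h at 26 °C, then resazurin 24 h in the dark. Absorbance 570 minus 600 nm. IC50 by non-linear regression, mean ± SD of three biological replicates.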
In general terms: Alamar Blue is a resazurin reagent that responds to reducing activity.

Series [2] relates to Leishmania major. Kind of series: Selectivity index, ratio of IC50 for antileishmanial activity against Leishmania major IR-173 promastigotes assessed as inhibition of parasite growth to IC50 for antileishmanial activity against Leishmania major IR-173 amastigote assessed as inhibition of parasite growth. In kind it is functional.
Series [3] deals with Leishmania donovani. The series can be described thus: Antileishmanial activity against Leishmania donovani MHOM/IN/95/9515 promastigotes assessed as inhibition of parasite growth incubated for 48 hrs by resazurin staining based analysis. It counts as functional, organism-based. The settings on record: MHOM/IN/95/9515, 48 h.
A short description of series [4]: Selectivity index, ratio of IC50 for cytotoxicity against human THP-1 cells assessed as inhibition of cell growth to IC50 for antileishmanial activity against Leishmania donovani MHOM/IN/95/9515 amastigote assessed as inhibition of parasite growth. In kind it is functional.
The subject of series [5] is Leishmania donovani. Kind of series: Selectivity index, ratio of IC50 for antileishmanial activity against Leishmania donovani MHOM/IN/95/9515 promastigotes assessed as inhibition of parasite growth to IC50 for antileishmanial activity against Leishmania donovani MHOM/IN/95/9515 amastigote assessed as inhibition of parasite growth. In kind it is functional.
Series [6] relates to Trypanosoma cruzi. The series can be described thus: Antitrypanosomal activity against Trypanosoma cruzi epimastigotes assessed as parasite growth inhibition incubated for 48 hrs by resazurin staining based analysis. It counts as functional, organism-based.
Series [7] is described as follows: Selectivity index, ratio of IC50 for cytotoxicity against African green monkey Vero cells assessed as inhibition of cell growth to IC50 for antitrypanosomal activity against Trypanosoma cruzi epimastigotes assessed as parasite growth inhibition. It counts as toxicity, cell-based. The settings on record: read-out: Ratio IC50.
Series [8] in a line: in vitro. The settings on record: monkey, Vero cells.
Series [9] in a line: in vitro. The settings on record: monkey, Vero cells. The source holds these as a separate data set.
Series [10] can be described thus: in vitro. The settings on record: monkey, Vero cells. The source holds these as a separate data set.
Series [11] can be described thus: in vitro. The settings on record: monkey, Vero cells. This is another data set of the same source.
Series [12] has as its system Leishmania major. Kind of series: Antileishmanial activity against Leishmania major IR-173 amastigote assessed as inhibition of parasite growth incubated for 72 hrs by resazurin staining based analysis. The settings on record: IR-173, 72 h.
Series [13] concerns Leishmania donovani. Kind of series: Antileishmanial activity against Leishmania donovani MHOM/IN/95/9515 amastigote assessed as inhibition of parasite growth incubated for 72 hrs by resazurin staining based analysis. The settings on record: MHOM/IN/95/9515, 72 h.
Series [14] concerns Trypanosoma cruzi. Kind of series: Antitrypanosomal activity against bloodstream Trypanosoma cruzi trypomastigotes infected in African green monkey Vero cells assessed as parasite growth inhibition incubated for 48 hrs by resazurin assay.
Series [15] is described as follows: Selectivity index, ratio of IC50 for cytotoxicity against African green monkey Vero cells assessed as inhibition of cell growth to IC50 for antitrypanosomal activity against Trypanosoma cruzi trypomastigotes assessed as parasite growth inhibition. The settings on record: read-out: Ratio IC50. In kind it is toxicity, cell-based.
Series [16] in a line: Selectivity index, ratio of IC50 for cytotoxicity against human THP-1 cells assessed as inhibition of cell growth to IC50 for antitrypanosomal activity against Trypanosoma cruzi trypomastigotes assessed as parasite growth inhibition. In kind it is functional.
Series [17] deals with Trypanosoma cruzi. Kind of series: Selectivity index, ratio of IC50 for antitrypanosomal activity against Trypanosoma cruzi epimastigote assessed as parasite growth inhibition to IC50 for antitrypanosomal activity against Trypanosoma cruzi trypomastigotes assessed as parasite growth inhibition. In kind it is functional.

`O=[N+]([O-])c1ccc(/C=N/N=C/c2ccc(Br)cc2)o1`: the pIC50 in the series with THP-1 was less than 4.00; in the series on Leishmania major [1], 6.12; with Leishmania donovani [3] it was 5.45; in the series with Trypanosoma cruzi [6] it was 4.34; in the series with Leishmania major [12], 6.20; in the series with Leishmania donovani [13] it was 5.19. For the same molecule, the pIC50 in the series with Trypanosoma cruzi [14] is less than 5.00. The Ratio IC50 in the series with Leishmania major [2] is 1.19; in series [4], 16; in the series on Leishmania donovani [5] it was 0.56. Besides, the selectivity ratio in series [7] worked out at 2; in “in vitro [8]”, 133; in “in vitro [9]” it was 159; in “in vitro [10]” it was 28; in the series “in vitro [11]” it was 16.

Regarding `O=[N+]([O-])c1ccc(/C=N/N=C/c2ccc(Cl)cc2)o1`, the pIC50 in the series on THP-1 was less than 4.00; in the series on Leishmania major [1], 6.38; in the series on Leishmania donovani [3], 6.17; in the series on Trypanosoma cruzi [6], 5.62; in the series with Leishmania major [12], 5.61; with Leishmania donovani [13], less than 5.00. In addition, the pIC50 in the series with Trypanosoma cruzi [14] is 5.52. Further, the Ratio IC50 is 0.17 with Leishmania major [2], 33 in [16] and 0.79 in the series on Trypanosoma cruzi [17]. Further, the selectivity ratio was 41 in [7]; 33 in series [15]; 238 in “in vitro [8]”; 40 in “in vitro [9]”; 149 in “in vitro [10]”.

With `O=[N+]([O-])c1ccc(/C=N/N=C/c2ccc([N+](=O)[O-])o2)cc1`, the pIC50 in the series on THP-1 was 4.78; in the series with Leishmania major [1] it was 6.15; in the series with Leishmania donovani [3], 6.15; in the series with Trypanosoma cruzi [6], 5.58; in the series on Leishmania major [12] it was 5.10; in the series with Leishmania donovani [13] it was 6.28. Besides, the negative logarithm of the IC50 (pIC50) in the series with Trypanosoma cruzi [14] was 6.11. The Ratio IC50 in the series on Leishmania major [2] worked out at 0.09; in [4], 32; with Leishmania donovani [5], 1.32; in [16], 21; in the series on Trypanosoma cruzi [17], 3.37. Besides, the selectivity ratio in series [7] was determined as 4; in series [15], 15; in “in vitro [8]” it was 17; in “in vitro [9]”, 1; in “in vitro [10]” it was 17; in the series “in vitro [11]”, 22.

`O=Cc1ccc([N+](=O)[O-])o1`: the pIC50 in the series on THP-1 was 4.09; in the series with Leishmania major [1] it was 5.10; in the series with Leishmania donovani [3] it was less than 5.00; in the series on Trypanosoma cruzi [6], less than 5.00; with Leishmania major [12] it was 5.25; in the series with Leishmania donovani [13] it was 5.57. The pIC50 with Trypanosoma cruzi [14] was less than 5.00. Moreover, the Ratio IC50 in the series on Leishmania major [2] worked out at 1.42; in series [4], 30. Moreover, the selectivity ratio came out at 2 in “in vitro [8]” and 3 in “in vitro [9]”.
